Reference: ChEMBL document CHEMBL3751829, “Synthesis and biological evaluation of 3-tetrazolo steroidal analogs: Novel class of 5α-reductase inhibitors” (Bioorg Med Chem, 2016)

Tests used:
Rattus norvegicus [1] = assay: Decrease in dorsal prostate organ weight in male wistar rat at 5ml/kg, po qd measured on 15th day after 24 hrs of last dose; format: functional, Prostate gland; set-up: scale not given: the % may be the effect or the level left
Rattus norvegicus [2] = assay: Increase in body weight gain in male wistar rat at 5ml/kg, po qd measured on 15th day after 24 hrs of last dose (Rvb=9.412+/-1.632g%); format: ADME, organism-based; details: in vivo
[3] = target: T1, 3-oxo-5-alpha-steroid 4-dehydrogenase 2 (Homo sapiens) (UniProt P31213); assay: Inhibition of human 5alpha-2 reductase expressed in HEK293 cells assessed as suppression of conversion of [3]androstenedione at 2 uM incubated for 30 mins by radioactivity-based HPLC analysis; format: cell-based
T1 sequence (whole entry): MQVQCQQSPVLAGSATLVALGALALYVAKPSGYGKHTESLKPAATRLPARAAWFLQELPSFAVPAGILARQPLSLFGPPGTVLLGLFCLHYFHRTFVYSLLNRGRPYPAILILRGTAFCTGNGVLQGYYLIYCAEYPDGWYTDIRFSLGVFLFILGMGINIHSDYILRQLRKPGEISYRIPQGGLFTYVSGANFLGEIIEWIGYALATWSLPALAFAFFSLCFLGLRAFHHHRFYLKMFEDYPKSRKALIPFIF
In short: (§1)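 Stably transfected HEK293 lines expressing 5AR-1 (HEK-I) or 5AR-2 (HEK-II) were sonicated in saccharose/Tris/EDTA buffer. The suspension was incubated at 37 °C for 30 min with 500 nM androstenedione solution plus [3H]androstenedione and an NADP/glucose/G6PDH regenerating system. Test compounds were added in 2% DMSO. The reaction was stopped with ether; steroids were extracted and analysed by radio-HPLC.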

Rattus norvegicus [4] = assay: Decrease in vas deferens organ weight in male wistar rat at 5ml/kg, po qd measured on 15th day after 24 hrs of last dose; format: functional; set-up: scale not given: the % may be the effect or the level left
Rattus norvegicus [5] = assay: Toxicity in male wistar rat assessed induction of mortality at 5ml/kg, po qd measured on 15th day after 24 hrs of last dose; format: organism-based; details: in vivo
In short: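 Mature male Wistar rats, groups of 5, standard diet. Compounds suspended in 0.50% CMC sodium given orally at 5 ml/kg once daily for 14 days; controls received vehicle only. Animals weighed and killed under ether on day 15, 24 h after last dose.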

[6] = target: T1, 3-oxo-5-alpha-steroid 4-dehydrogenase 2 (Homo sapiens); assay: Inhibition of human 5alpha-2 reductase expressed in HEK293 cells assessed as suppression of conversion of [3]androstenedione at 10 uM incubated for 30 mins by radioactivity-based HPLC analysis; format: cell-based; in short: as §1
[7] = target: T2, 3-oxo-5-alpha-steroid 4-dehydrogenase 1 (Homo sapiens) (UniProt P18405); assay: Inhibition of human 5alpha-1 reductase expressed in HEK293 cells assessed as suppression of conversion of [3]androstenedione at 2 uM incubated for 30 mins by radioactivity-based HPLC analysis; format: cell-based
T2 sequence (whole entry): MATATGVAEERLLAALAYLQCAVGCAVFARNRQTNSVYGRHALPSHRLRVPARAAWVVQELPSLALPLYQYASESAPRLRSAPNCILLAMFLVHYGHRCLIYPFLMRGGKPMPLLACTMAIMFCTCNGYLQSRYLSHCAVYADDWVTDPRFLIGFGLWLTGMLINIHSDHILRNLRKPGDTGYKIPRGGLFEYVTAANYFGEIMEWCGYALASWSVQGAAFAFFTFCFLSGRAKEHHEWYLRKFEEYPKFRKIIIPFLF
In short: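 Lysates of stably transfected HEK293 cells (80% confluent cells sonicated in 300 mM saccharose, 5 mM Tris–HCl, 0.1 mM EDTA). Master mix: Tris buffer, androstenedione (500 nM solution) plus tracer [3H]androstenedione, NADP/glucose/glucose-6-P-dehydrogenase regenerating system; compound added in 2% DMSO. Cell suspension mixed 1:1 with master mix, 37 °C for 30 min. Stopped with ether; steroids extracted, dried, taken up in methanol, radio-HPLC.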

Rattus norvegicus [8] = assay: Effect on organ weight in male wistar rat assessed as dorsal prostate tissue weight per 100g at 5ml/kg, po qd measured on 15th day after 24 hrs of last dose (Rvb=50.325+/-7.519 mg/100g); format: functional, Prostate gland
Rattus norvegicus [9] = assay: Effect on organ weight in male wistar rat assessed as adrenal tissue weight per 100g at 5ml/kg, po qd measured on 15th day after 24 hrs of last dose (Rvb=14.762 +/-0.600 mg/100g); format: ADME, organism-based; details: in vivo
[10] = target: T3, 3-oxo-5-alpha-steroid 4-dehydrogenase 2 (Homo sapiens, UniProt P31213); assay: Inhibition of human 5alpha-2 reductase expressed in HEK293 cells assessed as suppression of conversion of [3]androstenedione incubated for 30 mins by radioactivity-based HPLC analysis; format: cell-based; in short: as §1
T3 sequence (P31213 whole entry): T1 sequence (whole entry)

[11] = target: T2, 3-oxo-5-alpha-steroid 4-dehydrogenase 1 (Homo sapiens); assay: Inhibition of human 5alpha-1 reductase expressed in HEK293 cells assessed as suppression of conversion of [3]androstenedione at 10 uM incubated for 30 mins by radioactivity-based HPLC analysis; format: cell-based; in short: as §1
Rattus norvegicus [12] = assay: Effect on organ weight in male wistar rat assessed as vas deferens tissue weight per 100g at 5ml/kg, po qd measured on 15th day after 24 hrs of last dose (Rvb=67.613+/-3.248 mg/100g); format: functional
Rattus norvegicus [13] = assay: Effect on organ weight in male wistar rat assessed as ventral prostate tissue weight per 100g at 5ml/kg, po qd measured on 15th day after 24 hrs of last dose (Rvb=59.494+/- 4.733 mg/100g); format: functional, Prostate gland
Rattus norvegicus [14] = assay: Effect on organ weight in male wistar rat assessed as epididymis tissue weight per 100g at 5ml/kg, po qd measured on 15th day after 24 hrs of last dose (Rvb=187.356+/- 5.961 mg/100g); format: functional
Rattus norvegicus [15] = assay: Effect on organ weight in male wistar rat assessed as liver tissue weight per 100g at 5ml/kg, po qd measured on 15th day after 24 hrs of last dose (Rvb=2.994+/- 0.254 g/100g); format: ADME, organism-based; details: in vivo
[16] = target: T4, 3-oxo-5-alpha-steroid 4-dehydrogenase 1 (Homo sapiens, UniProt P18405); assay: Inhibition of human 5alpha-1 reductase expressed in HEK293 cells assessed as suppression of conversion of [3]androstenedione incubated for 30 mins by radioactivity-based HPLC analysis; format: cell-based; in short: as §1
T4 sequence (P18405 whole entry): T2 sequence (whole entry)

Rattus norvegicus [17] = assay: Decrease in epididymis organ weight in male wistar rat at 5ml/kg, po qd measured on 15th day after 24 hrs of last dose; format: functional; set-up: scale not given: the % may be the effect or the level left
Rattus norvegicus [18] = assay: Effect on organ weight in male wistar rat assessed testis tissue weight per 100g at 5ml/kg, po qd measured on 15th day after 24 hrs of last dose (Rvb=1054.099+/- 55.648 mg/100g); format: ADME, organism-based; details: in vivo
Rattus norvegicus [19] = assay: Decrease in ventral prostate organ weight in male wistar rat at 5ml/kg, po qd measured on 15th day after 24 hrs of last dose; format: functional, Prostate gland; set-up: scale not given: the % may be the effect or the level left
Rattus norvegicus [20] = assay: Effect on organ weight in male wistar rat assessed as seminal vesicles tissue weight per 100g at 5ml/kg, po qd measured on 15th day after 24 hrs of last dose (Rvb=175.439+/-12.833 mg/100g); format: ADME, organism-based; details: in vivo
[21] = Cytotoxicity against human DU145 cells by rapid colorimetric assay; format: functional, cell-based, DU-145; details: du-145
In short: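 Antiproliferative test on DU-145 cells using the Mosmann method. Seven concentrations were tested in culture medium.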

SMILES: CC(=O)C1CC[C@H]2[C@@H]3CC=C4C=C(c5nnn[nH]5)CC[C@]4(C)[C@H]3CC[C@]12C (stereo partly specified)
- Activity (Rattus norvegicus [1]): 17.78%
- Activity (Rattus norvegicus [2]): 8.328 g%
- inhibition [3]: 100%
- Activity (Rattus norvegicus [4]): 57.1%
- Activity (Rattus norvegicus [5]): Non-toxic
- inhibition [6]: 100%
- inhibition [7]: 82.6%
- Activity (Rattus norvegicus [8]): 41.379 mg
- Activity (Rattus norvegicus [9]): 17.762 mg
- IC50 [10]: 15.6 nM
- inhibition [11]: 95%
- Activity (Rattus norvegicus [12]): 29.009 mg
- Activity (Rattus norvegicus [13]): 38.433 mg
- Activity (Rattus norvegicus [14]): 127.85 mg
- Activity (Rattus norvegicus [15]): 3.649 g
- IC50 [16]: 547 nM
- Activity (Rattus norvegicus [17]): 31.76%
- Activity (Rattus norvegicus [18]): 844.538 mg
- Activity (Rattus norvegicus [19]): 35.4%
- Activity (Rattus norvegicus [20]): 78.265 mg
- IC50 [21]: Not Active
